# Results as given in PMC4390475 (Journal of pharmaceutical sciences, 2015).
# Legend:
# P-gp = assay: Bi-directional permeability study using Caco-2 cells; details: human; for Papp A→B at 120 min, 1 μM: Caco-2, pH 6, Papp A–B (mean); for Papp B→A at 120 min, 1 μM: Caco-2, pH 7.4, Papp B-A (mean)
# [1] = negative control; cited from earlier work
# Stability in plasma [2] = assay type: in vitro ADME; details: dog plasma diluted 1:1 with PBS, 15 μM, up to 1 h, 37°C
# CYP2B6 = target: T1, CYP2B6 (Homo sapiens, UniProt P20813); assay: CYP inhibition in human liver microsomes; assay type: in vitro ADME; details: 1 or 10 μM test article, 20 min, 37°C
# T1 sequence (P20813 1-491): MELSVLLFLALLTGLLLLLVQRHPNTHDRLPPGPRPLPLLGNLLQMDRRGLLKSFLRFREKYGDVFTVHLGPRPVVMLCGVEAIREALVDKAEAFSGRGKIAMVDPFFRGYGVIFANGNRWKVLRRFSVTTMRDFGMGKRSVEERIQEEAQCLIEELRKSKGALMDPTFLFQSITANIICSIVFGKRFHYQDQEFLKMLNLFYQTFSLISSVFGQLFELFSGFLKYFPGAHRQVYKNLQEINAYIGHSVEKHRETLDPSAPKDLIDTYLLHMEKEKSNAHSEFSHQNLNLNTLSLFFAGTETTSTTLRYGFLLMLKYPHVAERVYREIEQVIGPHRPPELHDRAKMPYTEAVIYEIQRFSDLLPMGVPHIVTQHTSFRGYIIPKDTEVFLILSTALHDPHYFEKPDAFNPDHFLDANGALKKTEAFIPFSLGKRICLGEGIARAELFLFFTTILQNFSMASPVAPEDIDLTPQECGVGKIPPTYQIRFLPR
# Procedure, shortened: (§1)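 Pooled human liver microsomes (0.5 mg/mL), 2.5 mM NADPH, 3.3 mM MgCl₂, 0.1 M phosphate pH 7.4, 0.3% DMSO, probe cocktail near Km: phenacetin 25 μM (1A2), bupropion 25 μM (2B6), diclofenac 10 μM (2C9), mephenytoin 20 μM (2C19), bufuralol 10 μM (2D6), testosterone 50 μM and midazolam 4 μM (3A4). Cold acetonitrile quench; LC-MS/MS metabolite peak-area ratio over mean control ×100; n = 3.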
# CYP2C19 = CYP2C19 (Homo sapiens, UniProt P33261); assay: CYP inhibition in human liver microsomes; assay type: in vitro ADME; details: 1 or 10 μM test article, 20 min, 37°C
# Chain of CYP2C19 (P33261 whole entry): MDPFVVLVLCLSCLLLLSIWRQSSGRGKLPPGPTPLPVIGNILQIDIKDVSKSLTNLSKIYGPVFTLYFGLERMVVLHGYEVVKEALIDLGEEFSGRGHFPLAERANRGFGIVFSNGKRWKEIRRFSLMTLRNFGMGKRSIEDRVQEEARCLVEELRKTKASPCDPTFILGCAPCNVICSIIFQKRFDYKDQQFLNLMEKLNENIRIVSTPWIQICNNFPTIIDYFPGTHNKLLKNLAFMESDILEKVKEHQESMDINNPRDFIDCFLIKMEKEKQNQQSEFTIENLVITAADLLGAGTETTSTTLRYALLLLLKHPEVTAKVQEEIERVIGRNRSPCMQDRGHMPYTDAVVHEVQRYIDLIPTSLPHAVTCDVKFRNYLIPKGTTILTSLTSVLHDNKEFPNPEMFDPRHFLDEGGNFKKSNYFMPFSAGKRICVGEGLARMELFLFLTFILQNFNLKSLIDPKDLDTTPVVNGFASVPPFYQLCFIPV
# Procedure, shortened: as §1
# CYP2C9 = CYP2C9 (Homo sapiens, UniProt P11712); assay: CYP inhibition in human liver microsomes; assay type: in vitro ADME; details: 1 or 10 μM test article, 20 min, 37°C
# Chain of CYP2C9 (P11712 whole entry): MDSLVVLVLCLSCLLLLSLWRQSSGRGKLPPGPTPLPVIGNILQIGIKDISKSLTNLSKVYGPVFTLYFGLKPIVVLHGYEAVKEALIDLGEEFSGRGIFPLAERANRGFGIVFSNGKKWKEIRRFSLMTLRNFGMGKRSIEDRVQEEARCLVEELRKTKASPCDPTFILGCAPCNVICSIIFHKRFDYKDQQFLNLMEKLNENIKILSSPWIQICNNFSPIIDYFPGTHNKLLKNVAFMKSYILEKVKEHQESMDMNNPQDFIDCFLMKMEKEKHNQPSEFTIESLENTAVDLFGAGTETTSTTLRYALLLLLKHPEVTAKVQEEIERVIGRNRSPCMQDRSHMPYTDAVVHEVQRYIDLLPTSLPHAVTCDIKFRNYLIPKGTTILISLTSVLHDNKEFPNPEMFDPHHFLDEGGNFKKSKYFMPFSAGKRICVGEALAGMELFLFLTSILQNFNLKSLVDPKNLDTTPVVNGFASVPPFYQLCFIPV
# Procedure, shortened: as §1
# CYP2D6 = CYP2D6 (Homo sapiens, UniProt P10635); assay: CYP inhibition in human liver microsomes; assay type: in vitro ADME; details: 1 or 10 μM test article, 20 min, 37°C
# Chain of CYP2D6 (P10635 whole entry): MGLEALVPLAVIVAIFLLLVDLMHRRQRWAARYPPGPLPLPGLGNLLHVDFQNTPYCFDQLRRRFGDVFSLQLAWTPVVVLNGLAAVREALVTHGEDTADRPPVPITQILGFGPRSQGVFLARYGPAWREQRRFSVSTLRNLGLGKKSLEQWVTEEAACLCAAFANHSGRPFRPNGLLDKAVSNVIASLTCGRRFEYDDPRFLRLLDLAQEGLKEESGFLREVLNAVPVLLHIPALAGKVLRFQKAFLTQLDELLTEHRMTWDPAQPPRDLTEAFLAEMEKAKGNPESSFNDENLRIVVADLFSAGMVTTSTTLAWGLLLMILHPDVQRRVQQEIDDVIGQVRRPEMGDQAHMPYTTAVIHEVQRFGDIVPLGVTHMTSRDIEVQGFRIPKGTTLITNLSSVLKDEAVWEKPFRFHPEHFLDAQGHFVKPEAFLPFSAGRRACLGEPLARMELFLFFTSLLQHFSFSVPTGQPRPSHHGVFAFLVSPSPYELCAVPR
# Procedure, shortened: as §1
# [3] = Stability in acidic aqueous buffered solutions; assay type: physicochemical; details: for stability in acidic buffer: 48 h, 25°C/60%RH
# Procedure, shortened: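 Test compound at 10 mg/mL was held in USP buffers: hydrochloric acid (pH 1.40), acetate (pH 4.50) and phosphate (pH 6.80). Incubation was at 25°C/60% RH in sealed, light-protected glass vials. Aliquots taken at 1, 3, 6, 24 and 48 h were diluted 10-fold and analysed by LC-MS, as for the microsomal stability samples.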
# [4] = orally administered, 225 mg/kg; cited from earlier work
# Stability in plasma [5] = assay type: in vitro ADME; details: mouse plasma diluted 1:1 with PBS, 15 μM, up to 1 h, 37°C
# CYP1A2 = target: T2, CYP1A2 (Homo sapiens, UniProt P05177); assay: CYP inhibition in human liver microsomes; assay type: in vitro ADME; details: 1 or 10 μM test article, 20 min, 37°C
# T2 sequence (P05177 1-516): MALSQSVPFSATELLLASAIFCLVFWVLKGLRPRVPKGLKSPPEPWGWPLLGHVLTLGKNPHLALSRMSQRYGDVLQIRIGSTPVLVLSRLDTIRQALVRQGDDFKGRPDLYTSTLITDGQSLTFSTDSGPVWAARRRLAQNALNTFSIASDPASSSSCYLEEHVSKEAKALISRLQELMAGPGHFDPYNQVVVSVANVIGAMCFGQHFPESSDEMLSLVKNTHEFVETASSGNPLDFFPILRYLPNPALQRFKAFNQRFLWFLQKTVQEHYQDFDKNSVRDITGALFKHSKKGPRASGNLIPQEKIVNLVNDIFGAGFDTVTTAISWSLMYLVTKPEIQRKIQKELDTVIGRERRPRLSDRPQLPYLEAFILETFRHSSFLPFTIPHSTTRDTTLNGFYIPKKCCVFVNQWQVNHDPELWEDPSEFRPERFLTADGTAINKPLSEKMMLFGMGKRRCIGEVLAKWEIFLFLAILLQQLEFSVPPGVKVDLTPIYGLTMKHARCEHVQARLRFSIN
# Procedure, shortened: as §1
# human plasma proteins = assay: Plasma protein binding by gel filtration; assay type: in vitro ADME; details: 2 h, 37°C
# Procedure, shortened: (§2)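 Test compound (2.65, 13.3 and 40.0 μM final) was incubated in plasma for 2 h at 37°C. Bound compound was separated on Sephadex G-25 by spin filtration (5 min, 200 × g). Eluates were run in duplicate: EDTA addition, chloroform:methanol extraction, acetonitrile precipitation, then LC-MS/MS (MRM 751 → 195, positive ESI) against 15 plasma standards from 0 to 66.7 μM. Eluate concentration was corrected for protein dilution, measured by microbiuret against BSA standards. % bound = corrected/total (mean ± SD, n = 3).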
# CYP3A4 = CYP3A4 (Homo sapiens, UniProt P08684); assay: CYP inhibition in human liver microsomes; assay type: in vitro ADME; details: 1 or 10 μM test article, 20 min, 37°C
# Chain of CYP3A4 (P08684 whole entry): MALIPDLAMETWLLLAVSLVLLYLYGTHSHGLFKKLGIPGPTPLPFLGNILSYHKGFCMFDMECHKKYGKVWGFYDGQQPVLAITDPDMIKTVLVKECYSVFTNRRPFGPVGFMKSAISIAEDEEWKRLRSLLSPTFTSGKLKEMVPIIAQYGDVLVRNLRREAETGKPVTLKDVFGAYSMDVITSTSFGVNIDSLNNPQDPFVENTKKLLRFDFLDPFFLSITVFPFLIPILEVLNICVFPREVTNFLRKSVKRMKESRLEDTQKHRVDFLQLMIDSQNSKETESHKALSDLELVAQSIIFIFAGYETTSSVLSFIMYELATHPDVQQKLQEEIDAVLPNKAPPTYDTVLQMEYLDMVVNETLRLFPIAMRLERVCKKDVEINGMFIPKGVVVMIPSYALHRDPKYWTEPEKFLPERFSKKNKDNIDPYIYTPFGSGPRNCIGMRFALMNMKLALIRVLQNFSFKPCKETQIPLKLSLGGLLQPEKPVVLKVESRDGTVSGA
# Procedure, shortened: as §1
# [6] = Stability in simulated gastric fluid; assay type: in vitro ADME; details: SGF pH 1.2 with pepsin, 37°C, 60 min
# Procedure, shortened: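 Simulated gastric fluid (pH 1.2) contained 3.2 g/L porcine pepsin, 2 g/L NaCl and 8 mL/L 6 N HCl, stored at 2–8°C and pre-warmed to 37°C. […] Reactions were stopped with 0.1 M sodium carbonate and chilled acetonitrile containing ¹³C internal standard, filtered, and analysed by LC-MS; content is expressed relative to initial.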
# rat plasma proteins = assay: Plasma protein binding by gel filtration; assay type: in vitro ADME, Sprague Dawley rat; details: 2 h, 37°C
# Procedure, shortened: as §2
# Stability in plasma [7] = assay type: in vitro ADME; details: human plasma diluted 1:1 with PBS, 15 μM, up to 1 h, 37°C
# [8] = Permeability through Transwell plate not containing Caco-2 cells; assay type: in vitro ADME; details: 24-well Transwell plate not containing Caco-2 cells
# Procedure, shortened: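 This run repeated the Caco-2 bi-directional protocol in a Transwell plate without cells. Test compound (10 and 50 μM final) in HBSS, pH 7.4, was placed in duplicate wells for each direction. Receiver aliquots were taken at 30, 60, 90 and 120 min into 10 mM EDTA and replaced with fresh medium. Donor wells were sampled at start and end for recovery. Analysis was LC-MS/MS (positive ESI, MRM), and Papp was calculated from dQ/dt, receiver volume, membrane area and initial concentration.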
# Stability in plasma [9] = assay type: in vitro ADME; details: rat plasma diluted 1:1 with PBS, 15 μM, up to 1 h, 37°C
# Caco-2 cells = assay: Bi-directional permeability study using Caco-2 cells; details: for % Recovery of Test Article A–B (mean) / % Recovery of Test Article B-A (mean): end of experiment
# [10] = Metabolic stability using pooled human liver microsomes; assay type: in vitro ADME; details: 10 and 50 μM, active microsomes, up to 60 min, 37°C
# dog plasma proteins = assay: Plasma protein binding by gel filtration; assay type: in vitro ADME, beagle dog; details: 2.7, 13.3 and 40.0 μM, 2 h, 37°C
# Procedure, shortened: as §2
compound,measurement,setting,value
"C[C@H]1O[C@@H](O[C@H]2[C@@H](O)C[C@H](O[C@H]3[C@@H](O)C[C@H](O[C@H]4CC[C@@]5(C)[C@H](CC[C@@H]6[C@@H]5C[C@@H](O)[C@]5(C)[C@@H](C7=CC(=O)OC7)CC[C@]65O)C4)O[C@@H]3C)O[C@@H]2C)C[C@H](O)[C@@H]1O [digoxin, reference compound]","Papp A→B at 120 min, 1 μM",P-gp; 1 μM + 100 μM ketoconazole,37 nm/s
same,"Papp A→B at 120 min, 1 μM","P-gp; 1 μM, control",31 nm/s
same,"Papp B→A at 120 min, 1 μM",P-gp; 1 μM + 100 μM ketoconazole,18 nm/s
same,"Papp B→A at 120 min, 1 μM","P-gp; 1 μM, control",86 nm/s
CC(C)NCC(O)COc1cccc2ccccc12 (stereo not drawn) [propranolol],stability in gastric fluid,[1],stable
"O=C(NCCCN(CCCCN(CCCNC(=O)c1cccc(=O)n1O)C(=O)c1cccc(=O)n1O)C(=O)c1cccc(=O)n1O)c1cccc(=O)n1O [3,4,3-LI(1,2-HOPO)]",stability in plasma (% of test article remaining),Stability in plasma [2],No degradation
same,% CYP activity relative to control,CYP2B6,none of the CYP isoforms were significantly influenced
same,% CYP activity relative to control,CYP2C19,none of the CYP isoforms were significantly influenced
same,% CYP activity relative to control,CYP2C9,none of the CYP isoforms were significantly influenced
same,% CYP activity relative to control,CYP2D6,none of the CYP isoforms were significantly influenced
same,stability in acidic buffer,"[3]; acetate buffer USP pH 4.50, 10 mg/mL",stable
same,stability in acidic buffer,"[3]; hydrochloric acid buffer USP pH 1.40, 10 mg/mL",stable
same,stability in hydrochloric acid buffer without pepsin,"[3]; pH 1.4, 3 h",stable
same,stability in acidic buffer,"[3]; phosphate buffer USP pH 6.80, 10 mg/mL",stable
same,plasma concentration,[4],less than 2 μg/mL
same,stability in plasma (% of test article remaining),Stability in plasma [5],No degradation
same,% CYP activity relative to control,CYP1A2,none of the CYP isoforms were significantly influenced
same,% protein-bound,human plasma proteins; 2.65 μM,below the lower limit of quantitation
same,extent of plasma protein binding (rank among species),"human plasma proteins; 2.7, 13.3 and 40.0 μM",intermediate
same,% CYP activity relative to control,CYP3A4,none of the CYP isoforms were significantly influenced
same,% of the initial content remained in simulated gastric fluid,[6]; 1 μM,76%
same,% of the initial content remained in simulated gastric fluid,[6]; 10 μM,72%
same,% protein-bound,rat plasma proteins; 2.65 μM,below the lower limit of quantitation
same,extent of plasma protein binding (rank among species),"rat plasma proteins; 2.7, 13.3 and 40.0 μM",lowest
same,stability in plasma (% of test article remaining),Stability in plasma [7],No degradation
same,permeation of the Transwell membrane in the absence of Caco-2 cells,[8],detectable levels
same,stability in plasma (% of test article remaining),Stability in plasma [9],No degradation
same,% Recovery of Test Article A–B (mean),Caco-2 cells; 10 μM + 100 μM ketoconazole,120.6%
same,% Recovery of Test Article B-A (mean),Caco-2 cells; 10 μM + 100 μM ketoconazole,90.3%
same,% Recovery of Test Article A–B (mean),Caco-2 cells; 10 μM,112.2%
same,% Recovery of Test Article B-A (mean),Caco-2 cells; 10 μM,87.2%
same,% Recovery of Test Article A–B (mean),Caco-2 cells; 50 μM + 100 μM ketoconazole,114.9%
same,% Recovery of Test Article B-A (mean),Caco-2 cells; 50 μM + 100 μM ketoconazole,85.7%
same,% Recovery of Test Article A–B (mean),Caco-2 cells; 50 μM,105.5%
same,% Recovery of Test Article B-A (mean),Caco-2 cells; 50 μM,97.6%
same,concentration in the receiving wells,"Caco-2 cells; 10 and 50 μM solutions, lower limit of quantitation",< 0.5 µM
same,permeability across the Caco-2 monolayer,"Caco-2 cells; bi-directional, 10 and 50 μM",not permeable
same,% of test article remaining (metabolic stability),[10],no loss of parent test article
same,extent of plasma protein binding (rank among species),dog plasma proteins,greatest
